This note sets out measurements from ChEMBL document CHEMBL5260840 (J Med Chem, 2019).

What all share (assay type): cell-based
Assay [1] concerns the target T1, von Hippel-Lindau disease tumor suppressor/Bromodomain-containing protein 9 (Homo sapiens) (UniProt Q9H8M2+P40337). Description: PROTAC activity at VHL/BRD9 in human Ri-1 cells assessed as remaining BRD9 protein level at 100 nM incubated for 2 hrs by Western blot analysis relative to control. In outline:
(§1)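 Ri-1 cells exposed to compound for the stated time before harvest; BRD9, BRD7 and β-actin measured by Western blot, band intensities quantified and set against DMSO-treated control.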
Background: A western blot detects proteins with antibodies after separation by electrophoresis.

Assay [2] has as its target T1, von Hippel-Lindau disease tumor suppressor/Bromodomain-containing protein 9 (Homo sapiens). The experiment in a line: PROTAC activity at VHL/BRD9 in human Ri-1 cells assessed as remaining BRD9 protein level at 1 uM incubated for 8 hrs by Western blot analysis relative to control. In outline:
as §1

Assay [3] has the same target. Description: PROTAC activity at VHL/BRD9 in human Ri-1 cells assessed as remaining BRD9 protein level at 10 nM incubated for 8 hrs by Western blot analysis relative to control. The procedure, abridged: as §1
Assay [4] addresses T2, von Hippel-Lindau disease tumor suppressor/Bromodomain-containing protein 7 (Homo sapiens) (UniProt Q9NPI1+P40337). Description: PROTAC activity at VHL/BRD7 in human Ri-1 cells assessed as remaining BRD7 protein level at 1 uM incubated for 8 hrs by Western blot analysis relative to control.
In assay [5] the target is T1, von Hippel-Lindau disease tumor suppressor/Bromodomain-containing protein 9 (Homo sapiens). Description: PROTAC activity at VHL/BRD9 in human Ri-1 cells assessed as remaining BRD9 protein level at 10 nM incubated for 2 hrs by Western blot analysis relative to control. The procedure, abridged:
as §1

For assay [6], the target named is T2, von Hippel-Lindau disease tumor suppressor/Bromodomain-containing protein 7 (Homo sapiens). Description: PROTAC activity at VHL/BRD7 in human Ri-1 cells assessed as remaining BRD7 protein level at 1 nM incubated for 2 hrs by Western blot analysis relative to control.
Assay [7] has the same target. The experiment in a line: PROTAC activity at VHL/BRD7 in human Ri-1 cells assessed as remaining BRD7 protein level at 10 nM incubated for 8 hrs by Western blot analysis relative to control. In outline: as §1
The target is the same in assay [8]. The experiment in a line: PROTAC activity at VHL/BRD7 in human Ri-1 cells assessed as remaining BRD7 protein level at 1 nM incubated for 8 hrs by Western blot analysis relative to control.
The target is the same in assay [9]. Description: PROTAC activity at VHL/BRD7 in human Ri-1 cells assessed as remaining BRD7 protein level at 0.1 nM incubated for 8 hrs by Western blot analysis relative to control.
Assay [10] shares this target. The experiment in a line: PROTAC activity at VHL/BRD7 in human Ri-1 cells assessed as remaining BRD7 protein level at 10000 nM incubated for 2 hrs by Western blot analysis relative to control. In outline: as §1
Assay [11] shares this target. The experiment in a line: PROTAC activity at VHL/BRD7 in human Ri-1 cells assessed as remaining BRD7 protein level at 1 uM incubated for 2 hrs by Western blot analysis relative to control.
Assay [12] shares this target. Description: PROTAC activity at VHL/BRD7 in human Ri-1 cells assessed as remaining BRD7 protein level at 100 nM incubated for 2 hrs by Western blot analysis relative to control. The procedure, abridged: as §1
For assay [13], the target named is T1, von Hippel-Lindau disease tumor suppressor/Bromodomain-containing protein 9 (Homo sapiens). Description: PROTAC activity at VHL/BRD9 in human Ri-1 cells assessed as remaining BRD9 protein level at 100 nM incubated for 8 hrs by Western blot analysis relative to control. The procedure, abridged: as §1
The target is the same in assay [14]. The experiment in a line: PROTAC activity at VHL/BRD9 in human Ri-1 cells assessed as remaining BRD9 protein level at 1 uM incubated for 2 hrs by Western blot analysis relative to control. The procedure, abridged: as §1
For assay [15] the target is unchanged. The experiment in a line: PROTAC activity at VHL/BRD9 in human Ri-1 cells assessed as remaining BRD9 protein level at 1 nM incubated for 8 hrs by Western blot analysis relative to control. In outline:
as §1

Assay [16] addresses T2, von Hippel-Lindau disease tumor suppressor/Bromodomain-containing protein 7 (Homo sapiens). Description: PROTAC activity at VHL/BRD7 in human Ri-1 cells assessed as remaining BRD7 protein level at 100 nM incubated for 8 hrs by Western blot analysis relative to control. The procedure, abridged:
as §1

Assay [17] deals with T1, von Hippel-Lindau disease tumor suppressor/Bromodomain-containing protein 9 (Homo sapiens). The experiment in a line: PROTAC activity at VHL/BRD9 in human Ri-1 cells assessed as remaining BRD9 protein level at 10000 nM incubated for 2 hrs by Western blot analysis relative to control. In outline:
as §1

The target is the same in assay [18]. Description: PROTAC activity at VHL/BRD9 in human Ri-1 cells assessed as remaining BRD9 protein level at 0.1 nM incubated for 8 hrs by Western blot analysis relative to control. The procedure, abridged:
as §1

Assay [19] concerns the target T2, von Hippel-Lindau disease tumor suppressor/Bromodomain-containing protein 7 (Homo sapiens). Description: PROTAC activity at VHL/BRD7 in human Ri-1 cells assessed as remaining BRD7 protein level at 10 nM incubated for 2 hrs by Western blot analysis relative to control.
The target in assay [20] is T1, von Hippel-Lindau disease tumor suppressor/Bromodomain-containing protein 9 (Homo sapiens). The experiment in a line: PROTAC activity at VHL/BRD9 in human Ri-1 cells assessed as remaining BRD9 protein level at 1 nM incubated for 2 hrs by Western blot analysis relative to control. The procedure, abridged:
as §1

Assay [21] concerns the target T2, von Hippel-Lindau disease tumor suppressor/Bromodomain-containing protein 7 (Homo sapiens). The experiment in a line: PROTAC activity at VHL/BRD7 in human HeLa cells assessed as remaining BRD7 protein level at 1 uM incubated for 4 hrs by Western blot analysis relative to control.

T2 sequence (P40337 whole entry, looked up): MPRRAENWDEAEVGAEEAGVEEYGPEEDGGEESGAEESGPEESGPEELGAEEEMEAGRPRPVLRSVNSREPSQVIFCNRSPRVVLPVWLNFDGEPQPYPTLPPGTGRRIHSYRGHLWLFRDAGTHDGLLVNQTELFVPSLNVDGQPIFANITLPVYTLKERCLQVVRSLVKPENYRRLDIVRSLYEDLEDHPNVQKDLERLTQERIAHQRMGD
T2 sequence (Q9NPI1 whole entry, looked up): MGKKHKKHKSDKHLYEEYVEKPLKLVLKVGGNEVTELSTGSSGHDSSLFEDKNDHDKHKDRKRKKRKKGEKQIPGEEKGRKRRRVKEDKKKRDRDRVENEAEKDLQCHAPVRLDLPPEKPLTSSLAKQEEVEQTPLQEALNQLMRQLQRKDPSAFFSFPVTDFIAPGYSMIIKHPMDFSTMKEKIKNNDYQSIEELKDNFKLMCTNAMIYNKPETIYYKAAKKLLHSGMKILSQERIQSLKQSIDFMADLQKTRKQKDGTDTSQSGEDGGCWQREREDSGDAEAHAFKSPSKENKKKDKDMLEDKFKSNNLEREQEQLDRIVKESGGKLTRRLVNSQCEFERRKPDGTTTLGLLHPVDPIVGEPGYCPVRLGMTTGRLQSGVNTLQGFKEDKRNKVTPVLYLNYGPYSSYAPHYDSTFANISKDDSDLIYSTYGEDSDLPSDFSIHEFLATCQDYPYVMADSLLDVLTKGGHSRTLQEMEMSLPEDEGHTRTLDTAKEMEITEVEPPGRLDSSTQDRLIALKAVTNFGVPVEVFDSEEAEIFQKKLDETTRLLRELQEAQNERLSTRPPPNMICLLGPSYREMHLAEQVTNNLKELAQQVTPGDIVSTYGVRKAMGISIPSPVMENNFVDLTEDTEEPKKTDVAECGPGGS
T1 sequence (P40337 whole entry, looked up): as the sequence (P40337 whole entry, looked up) above
T1 sequence (Q9H8M2 whole entry, looked up): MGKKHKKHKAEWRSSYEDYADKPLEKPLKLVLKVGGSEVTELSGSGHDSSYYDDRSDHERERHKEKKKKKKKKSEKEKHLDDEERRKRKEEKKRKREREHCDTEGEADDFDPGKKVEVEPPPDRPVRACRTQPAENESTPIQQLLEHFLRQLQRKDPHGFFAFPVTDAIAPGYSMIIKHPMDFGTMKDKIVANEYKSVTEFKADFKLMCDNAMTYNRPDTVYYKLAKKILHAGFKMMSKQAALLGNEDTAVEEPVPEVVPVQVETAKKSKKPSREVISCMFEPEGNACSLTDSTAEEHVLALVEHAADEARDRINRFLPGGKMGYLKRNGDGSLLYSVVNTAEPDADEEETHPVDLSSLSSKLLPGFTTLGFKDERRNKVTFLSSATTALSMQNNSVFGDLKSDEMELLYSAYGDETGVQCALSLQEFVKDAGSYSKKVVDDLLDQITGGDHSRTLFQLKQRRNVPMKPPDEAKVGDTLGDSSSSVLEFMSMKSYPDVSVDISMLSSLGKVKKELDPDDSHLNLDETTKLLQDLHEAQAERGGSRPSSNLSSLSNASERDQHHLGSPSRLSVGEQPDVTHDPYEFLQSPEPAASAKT

With `COc1cc(-c2cn(C)c(=O)c3cnccc23)cc(OC)c1CN1CCN(CCOCCOc2cc(-c3scnc3C)ccc2CNC(=O)[C@@H]2C[C@@H](O)CN2C(=O)[C@@H](NC(=O)C2(F)CC2)C(C)(C)C)CC1`, the Activity was 50% in [1]; 6% in assay [2]; 103% in assay [3]; 8% in assay [4]; 113% in assay [5]; 101% in assay [6]. Besides, the Activity in assay [7] was determined as 155%; in assay [8] it was 155%; in [9], 155%; in assay [10] it was 33%; in [11], 63%; in assay [12], 75%. The Activity was 63% in assay [13]; 44% in assay [14]; 109% in assay [15]; 152% in [16]; 66% in assay [17]; 117% in assay [18]. Further, the values for the Activity in assay [19], in [20] and in [21] were 123%, 110% and 8%, respectively.
